The values below come from ChEMBL document CHEMBL1137655, “Isoxyl activation is required for bacteriostatic activity against Mycobacterium tuberculosis” (2007).

What all share (type): functional, organism-based
Settings in all cases: Mycobacterium bovis BCG str. Pasteur 1173P2

For assay [1], the system named is Mycobacterium tuberculosis variant bovis. Description: Inhibition of mycolic acid synthesis in Mycobacterium bovis BCG Pasteur 1173P2 sonicates assessed as inhibition of alphamycolates production using partially purified EthA as cofactor by autoradiography. The method, boiled down:
(§1)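 BCG sonicate (3 mg protein) with 1 μCi [1,2-14C]acetate, ISO 0, 2 or 5 μg/ml final, ±purified EthA (up to 10 μg), 25 mM Tris-HCl pH 7.5; 10 min ice, 2 h 37°C; mycolic acid methyl esters by TLC (hexane:ethyl acetate 95:5) and autoradiography.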

The test system is the same in assay [2]. Description: Inhibition of mycolic acid synthesis in Mycobacterium bovis BCG Pasteur 1173P2 sonicates assessed as inhibition of alphamycolates production by autoradiography. The method in brief:
as §1

The test system is the same in assay [3]. Description: Inhibition of mycolic acid synthesis in Mycobacterium bovis BCG Pasteur 1173P2 sonicates assessed as inhibition of ketomycolates production using partially purified EthA as cofactor by autoradiography. The method, boiled down: as §1
Assay [4] has the same test system. In words: Inhibition of mycolic acid synthesis in Mycobacterium bovis BCG Pasteur 1173P2 sonicates assessed as inhibition of ketomycolates production by autoradiography. The method, boiled down: as §1

Activity calls are given as the source filed them. No cut-off for these calls is given here.

Turning to `CC(C)CCOc1ccc(NC(=S)Nc2ccc(OCCC(C)C)cc2)cc1` [TIOCARLIDE], the result in assay [1] and in assay [3] was inactive. For the same compound, the result in assay [2] and in assay [4] was Active.
